According to the EternaBench riboswitch data:

System: MS2 coat protein
Experiment: apparent Kd, MS2 coat protein; higher = weaker binding; RNA-MaP array; FMN 200 µM where present
Summary of the method: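 Each design was made on Illumina sequencing-chip clusters by stalled E. coli RNA polymerase and titrated with SNAP-549-labelled MS2 coat protein from 0.7 or 1.5 nM, doubling to 3 µM, in the absence and then the presence of constant ligand. The buffer was 100 mM Tris-HCl pH 7.5, 80 mM KCl, 4 mM MgCl2, BSA, DTT, yeast tRNA and Tween-20. The apparent Kd is the median of filtered per-cluster fits of binding curves, with green signal normalised to red-channel RNA signal and control-cluster median Fmax.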

[1] = designed as: ON switch for flavin mononucleotide, no ligand
[2] = ligand present: flavin mononucleotide, designed as: ON switch for flavin mononucleotide
[3] = designed as: OFF switch for flavin mononucleotide, no ligand
[4] = ligand present: flavin mononucleotide, designed as: OFF switch for flavin mononucleotide

Sequence	apparent Kd [1]	apparent Kd [2]	apparent Kd [3]	apparent Kd [4]
UUACUCAUGUAAGGAUAUGCAGCCGAAACGGCUGCAGAAGGUACUACAAUACAUGAGGAUCACCCAUGUAAAAUAAAUAAAGUU	53.7 nM	22.7 nM	–	–
UGAUCGAAAGAUCAUAGAUUCUGCUAGGAUAUGCAGGAGUUGCGCUUUACAUGAGGAUCACCCAUGUAGAAGGAGUAGAGUCUA	–	–	6.77 nM	8.88 nM
UAACAGUUAGGAUAUACCAGGGUAUCCUCGCGGCGCCGAAAACAUGAGGAUCACCCAUGUAGAAGGAACCGUUU	–	–	65 nM	19.6 nM
AGUAAAGGCCUGAGGUGUCCGAACAUGAGGAUCACCCAUGUAGAGGAUAUAGGUGGAAGUGACGCCUAGAAGGCUACGUGUCAU	–	–	8.8 nM	11 nM
UUAUACGUUGAGGAUAUGCGAAUAAGUAUAGUUGCAGAAGGCGAUACAUGAGGAUCACCCAUGUUCAUGGACAU	–	–	126 nM	180 nM
GUGUAGUCAGGAUAUACAUAGGAAGAGAAGAGAAGAGAAGCACAUGAGGAUCACCCAUGUAGAAGGGACAGUGU	–	–	70.9 nM	82.9 nM
AAGAGAGCAGGAUAUCGGUUUUGCGACAUGAGGAUCACCCAUGUGAGCCGAGUCCAACGCCGAGAAGGGCUAAAAU	–	–	62.5 nM	336 nM
UCUGCCGCCGUGAGGAUAUGCCCAAAUAAAAGCGGGCAGAAGGCACAUGAGGAUCACCCAUGUCCCGCGGUUUU	–	–	15.8 nM	38.4 nM
CGAUAUAUGAAGGGCGAACACGCACAUGAGGAUCACCCAUGUAGAAGGCGAUCCGCAACGCGGAUCGAGGAUAUAUAGUAUACA	–	–	35.6 nM	42.4 nM
AUGGUGUGAUAGGAUAUUGCUGGGUCAACCUUUUAAGAAGGGUCUACAUGAGGAUCACCCAUGUGGGUGUCCCU	–	–	65.3 nM	60.2 nM
CCAGGCAGUGUGAGGAUAUGCUGGUGCUUGCAUCAGCAGAAGGCACAUGAGGAUCACCCAUGUGAAGAGCUUGG	–	–	27.6 nM	131 nM
AACCAGUUGGUAGGAUAUGGUACAGUACCCGUACCAGAAGGACCAACAUGAGGAUCACCCAUGUUGGAAAGUCAACAUUAAUGA	–	–	6.51 nM	14 nM
GGUGUCAUCGAGAAGGCCUCAACAUGAGGAUCACCCAUGUUGUAAUAUGGGAGGAUAUCGAUGAUACAGCUACGUUUCGUAGCU	20.2 nM	5.86 nM	–	–
GCAAUGUGAUAAGGAUAUCCAAUGGCAUCCCUAGGAGAAGGUAUCACAUGAGGAUCACCCAUGUGAAGGACGGGUUAUCGCAAA	–	–	–	211 nM
GCACAUGGCAUAGGAUAUAGAAGUAUACAUUAUAUAGGUAGUGUCACAACACUAGAAGGAUGAAACAUGAGGAUCACCCAUGUA	16.2 nM	12.3 nM	–	–
AAUAGUUCCGAGGAUAUAUCUCCACCGUGGGUGGUAGAAGGCGGGACAUGAGGAUCACCCAUGUACAAAUUCUC	–	–	75.2 nM	98.1 nM
CCAGAGAUAUGAGGAUAUCGAGUGGAAUACACUCGAGAAGGCAUGUGAAAACAUGAGGAUCACCCAUGUGAUCAAUACUCUGGA	176 nM	27.7 nM	–	–
UUGGACGUCGUAGGAAAUGUAGGAUAUUCCUACAUGAGGAUCACCCAUGUUGACAUGGAAGAAGGACAGAAGGACGAUGUCCAU	517 nM	11 nM	–	–
GUUUAGUGAGGAUAUGUGGCGUGGAUCGAGCGCGGUCUGCUACAGAAGGCACAUGAGGAUCACCCAUGUUUCUC	–	–	166 nM	329 nM
AAGAAGCACGCAGGAUAUCUCACCCAUGUAAGAAGAGAAGGGCGACAUGAGGAUCACCCAUGUCAACAUGAGGAUCACCCAUGU	–	–	62.2 nM	87.8 nM
CUUCGUAUAGAGGAUAUAGGAUACUGCGGUGUCCUAGAAGGCUGUACAUGAGGAUCACCCAUGUACUUCAGAUC	–	–	12.6 nM	17.9 nM
AAGACUAGAGGAUAUACAUGAGGAUCACCCAUGUAACUGUCAGGUGACUGACGGAGAUGUAGAAGGCUAGUCAA	–	–	19.6 nM	43.2 nM
GCACUUUUAUUUGAACCGAUUCGAACAUGAGGAUCACCCAUGUAGGAUAUGCUAAAAGUUGUGAUGCAGAAGGACAUUAAGUGC	–	–	5.94 nM	6.99 nM
AGGUCAACCACAGGAUAUGGCUAGCAUAGCUAGCCAGAAGGGUGGUCGUUGCCAUGUACAUACAUGAGGAUCACCCAUGUAUCC	179 nM	54.7 nM	–	–
